According to article PMC3985758 (ACS Chemical Biology, 2014):

Key:
[1] = tested on: MCF7 cells; conditions: cited from earlier work
[2] = tested on: MCF7; test: Concentration-response proliferation assay, colloidal vs monomeric formulation; type: cell-based
Summary of the method: (§1)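 Cells seeded at 10,000 cells/cm2 and left to adhere overnight, then dosed in RPMI 1640 with 10% charcoal-stripped FBS. Colloidal formulation: DMSO stock diluted 1000-fold into medium (0.1% DMSO). Monomeric formulation: stock diluted 10-fold in DMSO, then into medium giving 1% DMSO and 0.025% v/v polysorbate 80. Vehicle controls made the same way. Medium refreshed every 12 h over 72 h; cells washed; proliferation by MTS or DAPI nuclei counts, relative to untreated.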

[3] = tested on: BT474; test: as above; type: cell-based
Summary of the method: as §1

[4] = tested on: MDA-MB-231 cells; test: Concentration-response proliferation assay; type: cell-based
Summary of the method: as §1

[5] = known aggregators; not among compounds measured by DLS here; cited from earlier work
[6] = tested on: T47D ductal carcinoma cell line; test: Concentration-response proliferation assay, colloidal vs monomeric formulation; type: cell-based
Summary of the method: as §1

O=c1c(-c2ccc(O)cc2)coc2cc(O)cc(O)c12 [Genistein]
concentration of maximum activity of bell-shaped curve [1]: 50 µM

C[C@]12CC[C@@H]3c4ccc(O)cc4C[C@@H](CCCCCCCCC[S+]([O-])CCCC(F)(F)C(F)(F)F)[C@H]3[C@@H]1CC[C@@H]2O (stereo partly drawn) [Fulvestrant]
concentration at which loss of activity is observed [2]: ≥ 1 µM
concentration at which loss of activity is observed [3]: ≥ 1 µM

CNC(=O)c1cc(Oc2ccc(NC(=O)Nc3ccc(Cl)c(C(F)(F)F)c3)cc2)ccn1 [Sorafenib, sorafenib]
inhibition of cell proliferation ([4]; 10 μM, colloidal formulation (0.1% DMSO, no UP 80), 72 h): almost entirely eliminated
inhibition at 10 µM ([4]; Homo sapiens, MDA-MB-231, 72 h, read-out: inhibition of proliferation): ~90%
concentration at which loss of activity is observed ([4]; colloidal formulation, MDA-MB-231): ≥ 10 µM
CAC (critical aggregation concentration) [5]: 3.5 µM

C[C@@H](Oc1cc(-c2cnn(C3CCNCC3)c2)cnc1N)c1c(Cl)ccc(F)c1Cl [Crizotinib, crizotinib]
concentration at which antiproliferative activity is lost [6]: 10 µM
CAC (critical aggregation concentration) [5]: 19.3 µM
